Assay results published in ChEMBL document CHEMBL3045225, “Vapor-phase toxicity of Derris scandens Benth.-derived constituents against four stored-product pests” (2011).
Values after ≈ are worked out from the molar mass of the structure shown. Active and inactive are the calls of the source. The rule behind the calls is not given here.

Columns and labels:
Callosobruchus chinensis [1] = assay: Insecticidal activity against 3 to 8 days old Callosobruchus chinensis assessed as mortality at 1 ug/mL measured after 24 hr by fumigation assay; type: functional
Method in brief: (§1)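 Adults from Directorate of Maize Research lab cultures, 20 per sealed 100 mL PVC container. Acetone solutions (0.1-1.0 μg/mL) applied to filter paper, air-dried 5 min, fixed inside lid; acetone-only controls. Held at 28 ± 2 °C, 65 ± 5% RH. Death confirmed by paintbrush probing; counted every 24 h to 72 h. Five replicates per treatment; three runs on different dates.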

Tribolium castaneum [2] = assay: Insecticidal activity against 3 to 8 days old Tribolium castaneum (red flour beetle) assessed as mortality at 0.2 ug/mL measured within 24 hr by fumigation assay; type: functional, organism-based; method in brief: as §1
Tribolium castaneum [3] = assay: Insecticidal activity against 3 to 8 days old Tribolium castaneum (red flour beetle) assessed as mortality measured after 24 hr by fumigation assay; type: functional; method in brief: as §1
Tribolium castaneum [4] = assay: Insecticidal activity against 3 to 8 days old Tribolium castaneum (red flour beetle) assessed as mortality at 1 ug/mL measured after 72 hr by fumigation assay; type: functional; method in brief: as §1
Tribolium castaneum [5] = assay: Insecticidal activity against 3 to 8 days old Tribolium castaneum (red flour beetle) assessed as mortality at 1 ug/mL measured after 24 hr by fumigation assay; type: functional; method in brief: as §1
Rhyzopertha dominica [6] = assay: Insecticidal activity against 3 to 8 days old Rhyzopertha dominica assessed as mortality measured after 24 hr by fumigation assay; type: functional; method in brief: as §1
Rhyzopertha dominica [7] = assay: Insecticidal activity against 3 to 8 days old Rhyzopertha dominica assessed as mortality at 1 ug/mL measured after 72 hr by fumigation assay; type: functional; method in brief: as §1
Rhyzopertha dominica [8] = assay: Insecticidal activity against 3 to 8 days old Rhyzopertha dominica assessed as mortality at 1 ug/mL measured after 24 hr by fumigation assay; type: functional; method in brief: as §1
Sitophilus oryzae [9] = assay: Insecticidal activity against 3 to 8 days old Sitophilus oryzae (rice weevil) assessed as mortality measured after 72 hr by fumigation assay; type: functional; method in brief: as §1
Sitophilus oryzae [10] = assay: Insecticidal activity against 3 to 8 days old Sitophilus oryzae (rice weevil) assessed as mortality at 1 ug/mL measured after 72 hr by fumigation assay; type: functional; method in brief: as §1
Sitophilus oryzae [11] = assay: Insecticidal activity against 3 to 8 days old Sitophilus oryzae (rice weevil) assessed as mortality at 1 ug/mL measured after 24 hr by fumigation assay; type: functional; method in brief: as §1
Callosobruchus chinensis [12] = assay: Insecticidal activity against 3 to 8 days old Callosobruchus chinensis assessed as mortality measured after 72 hr by fumigation assay; type: functional; method in brief: as §1
Callosobruchus chinensis [13] = assay: Insecticidal activity against 3 to 8 days old Callosobruchus chinensis assessed as mortality at 1 ug/mL measured after 72 hr by fumigation assay; type: functional; method in brief: as §1
Callosobruchus chinensis [14] = assay: Insecticidal activity against 3 to 8 days old Callosobruchus chinensis assessed as mortality at 1 ug/mL measured after 48 hr by fumigation assay; type: functional; method in brief: as §1
Tribolium castaneum [15] = assay: Insecticidal activity against 3 to 8 days old Tribolium castaneum (red flour beetle) assessed as mortality at 1 ug/mL measured after 48/ hr by fumigation assay; type: functional; method in brief: as §1
Rhyzopertha dominica [16] = assay: Insecticidal activity against 3 to 8 days old Rhyzopertha dominica assessed as mortality at 1 ug/mL measured after 48 hr by fumigation assay; type: functional; method in brief: as §1
Sitophilus oryzae [17] = assay: Insecticidal activity against 3 to 8 days old Sitophilus oryzae (rice weevil) assessed as mortality at 1 ug/mL measured after 48 hr by fumigation assay; type: functional; method in brief: as §1

Compound | mortality at 1 µg/mL (Callosobruchus chinensis [1]) [%] | Activity (Tribolium castaneum [2]) | LC50 (Tribolium castaneum [3]) [µg/mL] | mortality at 1 µg/mL (Tribolium castaneum [4]) [%] | mortality at 1 µg/mL (Tribolium castaneum [5]) [%] | LC50 (Rhyzopertha dominica [6]) [µg/mL] | mortality at 1 µg/mL (Rhyzopertha dominica [7]) [%] | mortality at 1 µg/mL (Rhyzopertha dominica [8]) [%] | LC50 (Sitophilus oryzae [9]) [µg/mL] | mortality at 1 µg/mL (Sitophilus oryzae [10]) [%] | mortality at 1 µg/mL (Sitophilus oryzae [11]) [%] | LC50 (Callosobruchus chinensis [12]) [µg/mL] | mortality at 1 µg/mL (Callosobruchus chinensis [13]) [%] | mortality at 1 µg/mL (Callosobruchus chinensis [14]) [%] | mortality at 1 µg/mL (Tribolium castaneum [15]) [%] | mortality at 1 µg/mL (Rhyzopertha dominica [16]) [%] | mortality at 1 µg/mL (Sitophilus oryzae [17]) [%]
O=c1c(-c2ccc(O)cc2)coc2cc(O)cc(O)c12 [GENISTEIN] | 100 | Active | 0.18 (≈ 0.666 µM) | 100 | 100 | 0.28 (≈ 1.04 µM) | 100 | 100 | 0.31 (≈ 1.15 µM) | 100 | 100 | 0.17 (≈ 0.629 µM) | 100 | – | – | – | –
CC(C)=CCc1c2c(c(O)c3c(=O)cc(-c4ccc(O)cc4)oc13)C=CC(C)(C)O2 [LAXIFOLIN] | 88.8 | – | 0.34 (≈ 0.841 µM) | 100 | 92.3 | 0.34 (≈ 0.841 µM) | 92 | 89.3 | 0.2 (≈ 0.494 µM) | 100 | 100 | 0.39 (≈ 0.964 µM) | 96.4 | 93.2 | 94.6 | 90.8 | –
CC(C)=CCc1cc(-c2coc3cc(O)c(CC=C(C)C)c(O)c3c2=O)ccc1O [LUPALBIGENIN] | 100 | – | 0.38 (≈ 0.935 µM) | 91 | 85.4 | 0.29 (≈ 0.713 µM) | 100 | 93.4 | 0.26 (≈ 0.64 µM) | 100 | 100 | 0.23 (≈ 0.566 µM) | 100 | – | 88.4 | 94.6 | –
CC(C)=CCc1c2c(c3occ(-c4ccc(O)cc4)c(=O)c3c1O)C=CC(C)(C)O2 [OSAJIN] | 100 | Active | 0.26 (≈ 0.643 µM) | 100 | 100 | 0.32 (≈ 0.791 µM) | 100 | 100 | 0.28 (≈ 0.692 µM) | 100 | 100 | 0.29 (≈ 0.717 µM) | 100 | – | – | – | –
COc1ccc(-c2c(O)c3c(OC)c(CC=C(C)C)c4c(c3oc2=O)C=CC(C)(C)O4)cc1 [SCANDENIN A] | 79 | – | 0.82 (≈ 1.83 µM) | 63.8 | 58.2 | 0.82 (≈ 1.83 µM) | 67.8 | 60.6 | 0.76 (≈ 1.69 µM) | 75.6 | 69.4 | 0.43 (≈ 0.959 µM) | 83 | 81.4 | 60.8 | 64.2 | 72
COc1c(CC=C(C)C)c2c(c3oc(=O)c(-c4ccc(O)cc4)c(O)c13)C=CC(C)(C)O2 [SCANDENIN] | 49.5 | – | > 1 | 32.2 | 24.7 | 0.74 (≈ 1.7 µM) | 78.2 | 72.3 | 0.45 (≈ 1.04 µM) | 85.4 | 82 | 0.9 (≈ 2.07 µM) | 58.2 | 56 | 29.6 | 75.8 | 83.6
COc1c(CC=C(C)C)c2c(c3occ(-c4ccc(O)cc4)c(=O)c13)C=CC(C)(C)O2 [SCANDINONE] | 100 | Active | 0.2 (≈ 0.478 µM) | 100 | 100 | 0.33 (≈ 0.789 µM) | 100 | 100 | 0.24 (≈ 0.573 µM) | 100 | 100 | 0.31 (≈ 0.741 µM) | 100 | – | – | – | –
C[C@@H]1O[C@@H](OC[C@H]2O[C@@H](Oc3cc(O)c4c(=O)c(-c5ccc(O)cc5)coc4c3)[C@H](O)[C@@H](O)[C@@H]2O)[C@H](O)[C@H](O)[C@H]1O [SPHAEROBIOSIDE] | 100 | Active | 0.2 (≈ 0.346 µM) | 100 | 100 | 0.27 (≈ 0.467 µM) | 100 | 100 | 0.18 (≈ 0.311 µM) | 100 | 100 | 0.21 (≈ 0.363 µM) | 100 | – | – | – | –
CC(C)=CCc1c2c(c(O)c3c(=O)c(-c4ccc(O)cc4)coc13)C=CC(C)(C)O2 [WARANGALONE] | 27.9 | – | > 1 | 37.2 | 30.7 | > 1 | 21.8 | 15.8 | 0.84 (≈ 2.08 µM) | 63.4 | 50.1 | > 1 | 31.4 | 29.1 | 32.8 | 18.6 | 60
